MrgX1 antagonist: blocks BAM8-22 activation of human MrgX1 receptor; AID 588676; B-score at 10 µM; actives 1.3% (n = 310,000); MRGX1-HEK293 calcium flux, Fluo-4, BAM8-22 antagonism; stronger effect = lower value; Q96LB2;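 active means calcium-response B-score plate-corrected more than 3 library SD below zero, starting fluorescence within 5 deviations, no agonist response on first addition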;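 further: peak minus trough fluorescence over baseline after final BAM8-22 challenge near maximal dose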
Target sequence (Q96LB2 whole entry, looked up): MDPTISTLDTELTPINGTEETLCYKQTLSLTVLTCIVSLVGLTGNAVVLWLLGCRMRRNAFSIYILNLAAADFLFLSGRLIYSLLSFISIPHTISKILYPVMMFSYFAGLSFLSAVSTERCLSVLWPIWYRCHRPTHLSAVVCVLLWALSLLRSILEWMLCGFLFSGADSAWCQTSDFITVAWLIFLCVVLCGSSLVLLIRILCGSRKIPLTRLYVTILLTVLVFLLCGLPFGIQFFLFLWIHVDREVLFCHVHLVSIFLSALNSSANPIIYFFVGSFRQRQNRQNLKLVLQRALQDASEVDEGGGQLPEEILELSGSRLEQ
MrgX1 PAM: allosterically activates human MrgX1 receptor signaling | actives 0.63% (n = 310,000) | Q96LB2 | B-score at 10 µM | MrgX1-HEK293, Fluo-4 calcium flux, FDSS; stronger effect = higher value | AID 588675;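 active means plate-corrected calcium response at least 3 library SD above typical, normal starting fluorescence, not activating the receptor alone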;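 further: compound read alongside a low EC10 to EC30 dose of BAM8-22 agonist; peak minus trough fluorescence over baseline measured at the second addition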
RGS4 inh: human RGS4 inhibition | P49798 | HEK293 M3R/RGS4 inducible, Fluo-4 calcium flux; stronger effect = higher value; triggered by carbachol at its EC20 | B-score at 10 µM | actives 0.45% (n = 310,000) | AID 463165;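 active means B-score, a plate-corrected calcium signal, over three deviations above library mean, with baseline fluorescence within five deviations of library mean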;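 further: RGS4 expression induced by doxycycline in cells with stable M3 receptor; B-score is computed from the integrated fluorescence ratio over baseline after carbachol; higher B-score means a larger calcium signal and so more RGS4 inhibition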
Target sequence (P49798 whole entry, looked up): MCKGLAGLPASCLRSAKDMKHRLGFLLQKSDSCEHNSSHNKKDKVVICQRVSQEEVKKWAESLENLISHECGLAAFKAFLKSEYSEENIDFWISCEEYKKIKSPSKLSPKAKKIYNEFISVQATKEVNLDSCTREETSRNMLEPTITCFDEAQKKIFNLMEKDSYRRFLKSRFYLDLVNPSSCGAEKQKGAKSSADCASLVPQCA
MrgX1 agonist: activates human MrgX1 receptor signaling | Q96LB2 | MrgX1-HEK293 cells, Fluo-4 calcium fluorescence, agonist mode; stronger effect = higher value | B-score at 10 µM | actives 0.44% (n = 310,000) | AID 588627;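 active means calcium response B-score plate-corrected fluorescence ratio at least 3 library SD, with starting fluorescence B-score inside 5 SD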
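System: HEK293 cells stably expressing human MrgX1 receptor; Dosing: test compound in the initial addition of three; Schedule: overnight plating, then 30 min 37 °C plus 30 min room-temperature dye loading; Detection: kinetic calcium dye fluorescence, Fluo-4 NW; Controls: per-plate positive and negative controls for Z′ factor.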
RGS4 act: potentiators or activators of RGS4. AID 463111. HEK293 M3R/inducible RGS4, carbachol calcium flux Fluo4; stronger effect = lower value. actives 0.92% (n = 310,000). B-score at 10 µM;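 active means B-score of the integrated calcium signal more than 4 SD below the library mean, with starting fluorescence not abnormally high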;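 further: negative B-score means reduced calcium response which marks RGS4 activation or potentiation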
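Material: M3R-expressing HEK293 line, RGS4 induced by doxycycline | Schedule: Overnight RGS4 induction, 30 min dye load 37 °C, 20 min compound RT | Measured by: Fluo4 fluorescence kinetic imaging of calcium | Read-out: Integrated calcium ratio converted to B score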
Numbers stand for hits; 0 = inactive; - = no result given. Rows were chosen to be rich in hits. Some 3.5% of all compounds tested hit in one or more screens of this group.

SMILES	MrgX1 antagonist	MrgX1 PAM	RGS4 inh	MrgX1 agonist	RGS4 act
COc1ccc(N=C2S/C(=C\c3ccc(N4CCOCC4)o3)C(=O)N2CCc2c[nH]c3ccccc23)cc1	-7.1	0	0	0	0
CC1CCN(CC(C)OC(=O)c2ccc3c(c2)OCCO3)CC1 (stereo not given)	0	0	0	0	-7.3
CCCCCCc1cc2cc(C(=O)OCC)c(=O)oc2cc1O	-7.3	0	0	0	0
CC1=CC=CC2=NC(=O)CC(C)(C(=O)N(CC(=O)NC3CCCC3)c3ccc(F)cc3)N12 (stereo not given)	0	0	0	0	0
O=C(CCc1ccccc1)Nc1nc2n(n1)C(c1ccc(Cl)cc1)CC(=O)N2 (stereo not given)	0	0	0	0	0
Cc1cc(N2CCN(c3ccccc3)CC2)n2cc(-c3ccccc3)nc2n1	0	0	0	0	0
CS(=O)(=O)c1nc(-c2cccs2)cc(C(F)(F)F)n1	0	0	0	36	0
COc1ccc(OCC(=O)Nc2ccccc2N2CCCCC2)cc1	0	15	0	0	0
Cc1ccc(C(=O)N/N=C\c2ccc(OC(=O)c3cccc(F)c3)cc2)cn1	0	0	0	0	0
CC1CCN(CCc2nc3cc(NC(=O)COc4ccc([N+](=O)[O-])cc4)ccc3n2C)CC1	0	0	0	0	0
CC1(C)CC(=O)c2sc(NS(=O)(=O)c3ccc(Cl)cc3)nc2C1	0	0	0	0	0
O=C(O)CCC1c2cc3c4cc2OC2Oc5cc6c(cc51)C(CCC(=O)O)c1cc5c7cc1OC(O6)c1cc6cc(c1)Oc1cc(cc(C(=O)O)c1)Oc1cc8cc(c1)C(Oc1cc(c(cc1C5CCC(=O)O)C3CCC(=O)O)OC(O4)c1cc(cc(c1)Oc1cc(cc(C(=O)O)c1)O8)Oc1cc(cc(C(=O)O)c1)Oc1cc(cc2c1)Oc1cc(cc(C(=O)O)c1)O6)O7 (stereo not given)	0	0	0	29	0
COc1ccc(/C=C2\SC(N3CCc4ccccc4C3)=NC2=O)cc1	-4.7	0	0	0	0
CCOc1ccccc1C(C(=O)NC1CCCC1)N(C(=O)c1csnn1)C1CC1 (stereo not given)	0	0	0	0	0
COc1ccc(-c2csc(NC(=O)CSc3n[nH]c(C)n3)n2)cc1	0	6.9	0	0	0
Cc1ccc(CN2CCN(c3cccc4[nH]ccc34)CC2)cc1	0	0	0	0	0
O=C(NCCc1c[nH]c2ccccc12)/C(=C\c1cccnc1)NC(=O)c1ccccc1Br	0	0	0	0	0
CCn1nc(C)c(/C=N/NC(=O)c2ccoc2C)c1C	-5.6	0	0	0	0
Cc1nn2c(NCc3ccccn3)cc(C(C)C)nc2c1-c1ccccc1	0	0	0	0	0
CC(C)c1ccc(OCC(=O)NC2=NCCS2)cc1	0	0	0	0	0
COC(=O)c1ccc2c(c1)C(C)(C)C(/C=C/c1ccccc1O)=[N+]2C	0	0	0	0	-7.2
Oc1ccccc1N1CCN(c2ncnc3scc(-c4ccccc4)c23)CC1	0	0	0	0	-7.4
Cc1nc(N2CCN(c3ccc(Cl)cc3)CC2)[nH]c(=O)c1C	0	0	0	0	0
CC(C)Oc1cccc(-c2cc(C(=O)N3CCN(c4ncccn4)CC3)c3ccccc3n2)c1	0	0	0	0	-7.4
O=C(Nc1ccc(Cl)c([N+](=O)[O-])c1)C(Sc1ccccc1)c1ccccc1 (stereo not given)	0	0	0	0	-8.6
SMILES	MrgX1 antagonist	MrgX1 PAM	RGS4 inh	MrgX1 agonist	RGS4 act
Cc1cc(C)c(OCC(=O)OCC(=O)NC2CCC(C)CC2)c(C)c1 (stereo not given)	0	0	0	0	0
CCOc1ccc(CSC(=N)N)cc1[N+](=O)[O-]	0	0	0	46	0
CN1CCN(C(=O)CSc2nc(-c3cccs3)ccc2C#N)CC1	0	0	0	46	0
CCCCOc1ccc(C(=O)N2CCC(C)CC2)cc1	0	0	0	0	0
CCN(CC)C(=O)CSc1nnc(-c2c[nH]c3ccccc23)o1	0	0	0	0	0
CN(CCC#N)C(=O)COC(=O)/C=C/c1ccc2c(c1)OCO2	-6	0	0	0	0
COc1ccccc1NC(=O)/C(C#N)=C/c1cc([N+](=O)[O-])ccc1N1CCCC1	-6.6	0	0	0	0
Cn1nnc2cc(C(=O)N3CCN(c4ccccn4)CC3)ccc21	0	0	0	0	0
CCN(Cc1ccccc1)S(=O)(=O)c1c(C(=O)N2CCCC2)c(C)n(C)c1C	0	0	0	0	0
Cc1ccsc1/C=C1/C(=O)NN(c2ccccc2)C1=O	0	0	0	33	0
COc1ccc(OC)c2c(=O)cc(C(=O)O)[nH]c12	0	0	0	0	0
Cc1cccc(OCC(O)Cn2c(N3CCCCC3)nc3c2c(=O)n(C)c(=O)n3C)c1 (stereo not given)	0	7.2	0	0	0
c1ccc(Cc2noc(CN3CCN(C4CCc5ccccc5C4)CC3)n2)cc1 (stereo not given)	0	0	0	0	0
NC(=O)CCN(C1CCCCC1)S(=O)(=O)c1cccc2nsnc12	0	0	0	0	0
COc1ccc(/C=C(\C#N)C(=O)c2c(C)[nH]c3ccccc23)cc1OC	0	0	0	32	0
COc1ccc(/C=N/NC(=O)c2ccc(N(C)S(=O)(=O)c3ccccc3)cc2)c(OC)c1	0	0	0	0	0
CC1(C)CC(=O)C/C(=N/NC(=O)COc2ccc3ccccc3c2Br)C1	-8	0	0	0	0
O=C1c2cccc3c([N+](=O)[O-])ccc(c23)C(=O)N1O	-8.56	0	0	0	0
COc1ccc2c(=O)c3c(=O)n(CCc4ccccc4)c(C(C)C)nc3oc2c1	0	0	0	0	0
COC(=O)C1CCN(CC(=O)Nc2cc(Cl)ccc2OC)CC1	0	21	0	0	0
O=C(NNC(=O)c1cccc(S(=O)(=O)N2CCN(c3ccccc3)CC2)c1)c1ccc(Cl)cc1	0	0	0	0	0
CCOc1cc(/C=C(/C#N)C(=O)Nc2ccc(O)cc2)cc(Br)c1O	0	0	0	62	0
CCC(=O)Nc1nc(-c2ccc3c(c2)CC(C)N3S(C)(=O)=O)cs1 (stereo not given)	0	0	0	0	0
CCCOc1ccc(N2C(=O)CC(N(CCc3ccc(OC)cc3)C(=O)c3ccccc3)C2=O)cc1 (stereo not given)	-4.6	0	0	0	0
CC(C)NCC(O)c1ccc2ccccc2c1 (stereo not given)	0	0	-	0	-
COc1ccc(N=C2O/C(=C/c3sc(=S)n(CC4CCCO4)c3O)N=C2C#N)cc1 (stereo not given)	0	0	0	0	0
CCOc1ccc2c(c1)/C(=C(\C(Cl)=C(Cl)Cl)[N+](=O)[O-])N2	0	0	0	0	0
COc1cccc(C2=NOC(C(=O)Nc3cc(C)on3)C2)c1OC (stereo not given)	0	0	0	0	0
